Experimental findings from ChEMBL document CHEMBL2331420, “Synthesis, cytotoxicity and antiplasmodial activity of novel ent-kaurane derivatives” (Eur J Med Chem, 2013) are described below.

pIC50: −log10 of the molar value. Bounds are passed on as bounds.

A word on the GI50: it is the concentration that inhibits growth by half. A high value points to lower sensitivity of the cells. For orientation: CC50 means the concentration at which the toxic effect on the cells reaches its halfway point. The term pIC50 denotes the negative decadic logarithm of the IC50, by convention in mol/L.

The subject of one series is K562. Briefly: Growth inhibition against human K562 cells after 72 hrs by inverted microscopy. Format: functional. To be noted: K562, 72 h. The method in brief:
(§1)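 Cells seeded at 2×10^4 cells/well in MEM10FCS containing compound at the test concentrations and exposed continuously for 72 h at 37 °C, 10% CO₂, 98% humidity. Untreated control wells were counted daily to confirm exponential growth. Cells were stained with crystal violet and inspected by inverted microscope, and inhibition was judged against controls. GI50 (50% growth inhibition) is the mean of duplicate wells.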

Another series relates to HT-29. Kind of series: Growth inhibition against human HT-29 cells after 72 hrs by inverted microscopy. It counts as functional. To be noted: HT-29, 72 h. The method in brief:
as §1

Series [1] in a line: Growth inhibition against human LoVo/DX cells after 72 hrs by inverted microscopy. It counts as functional. A digest of the protocol: as §1
The nature of series [2]: Growth inhibition against human IGROV cells after 72 hrs by inverted microscopy. It counts as functional. The method in brief:
as §1

The next series has as its system LoVo. Briefly: Growth inhibition against human LoVo cells after 72 hrs by inverted microscopy. It counts as functional. A digest of the protocol:
as §1

The nature of series [3]: Selectivity index, ratio of CC50 for human HepG2 cells to IC50 for chloroquine-resistant Plasmodium falciparum W2 infected in human erythrocytes. Format: functional. The method in brief:
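HepG2 hepatoma cells in RPMI1640 with 5% FBS, 4×10^4 cells/well, allowed 18 h at 37 °C. Four serial dilutions from 1000 µg/mL, final DMSO 0.01%, in triplicate, for 24 h at 37 °C. Cytotoxic concentration taken from the dose–response curve, then divided by the antiplasmodial IC50.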

For the next series, the system named is PANC-1. Kind of series: Growth inhibition against human PANC1 cells after 72 hrs by inverted microscopy. It counts as functional. To be noted: PANC-1, 72 h. A digest of the protocol: as §1
A further series concerns HeLa. Kind of series: Growth inhibition against human HeLa cells after 72 hrs by inverted microscopy. Format: functional. A digest of the protocol: as §1
Series [4] in a line: Cytotoxicity against human HepG2 cells after 24 hrs by MTT assay. Format: cell-based. A digest of the protocol:
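Hep G2A16 hepatoma cells kept in RPMI1640 with 5% FBS and gentamicin, trypsinised and plated at 4×10^4 cells/well, then left 18 h at 37 °C before dosing. Compounds were given in triplicate at four serial-dilution concentrations starting at 1000 µg/mL, with final DMSO 0.01%, for 24 h at 37 °C. MTT (6 mg/mL in PBS) was added for 1 h 30 min, solubilised in DMSO and read at 570 nm. Cytotoxic concentration was taken from the dose–response curve.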

The subject of the next series is Plasmodium falciparum. Kind of series: Antiplasmodial activity against chloroquine-resistant Plasmodium falciparum W2 infected in human erythrocytes assessed as inhibition of parasite growth after 24 hrs by [3H]hypoxanthine incorporation assay. It counts as functional, organism-based. The method in brief: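 Ring-stage parasites, sorbitol-synchronised, in human O-negative erythrocytes in RPMI with 10% human plasma; plated at 1% parasitemia, 1% haematocrit. Compounds diluted from DMSO stocks in hypoxanthine-free medium, final DMSO 0.002%. After 24 h, [3H]-hypoxanthine (0.5 μCi/well) added for another 18 h at 37 °C. Incorporation compared with drug-free controls, IC50 by linear interpolation. Three experiments, each in triplicate.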

Series [5] can be described thus: Toxicity in RBC (unknown origin) assessed as hemolysis at 139 uM. To be noted: erythrocyte. It counts as cell-based.
Series [6] can be described thus: Growth inhibition against human IGROV-ET cells after 72 hrs by inverted microscopy. Format: functional. A digest of the protocol:
as §1

As for `COC(=O)[C@]1(C)CCC[C@]2(C)[C@@H]1CC[C@@]13C[C@H](C[C@H]4O[C@]412)[C@]1(CO1)C3`, the GI50 (in the series on K562; in the series with HT-29; in series [1]; in series [2]; with LoVo; in the series on PANC-1) was over 8.66 µM each time. For the same compound, the GI50 (in the series with HeLa; in [6]) was over 8.66 µM throughout. Also, in [3], the “Ratio CC50/IC50” value came to 117.4. This compound gave a CC50 at 24 h in [4] of 810 µM. The pIC50 with Plasmodium falciparum was 5.16. The Activity entry in [5] is “Toxic”.
